Measurements reported in ChEMBL document CHEMBL5661979, “Pharmacological inhibition of BMK1 suppresses tumor growth through promyelocytic leukemia protein” (Cancer Cell, 2010).

How the values were obtained:
Type in all cases: subcellular
[1] = target: T1, Dual specificity mitogen-activated protein kinase kinase 4 (Homo sapiens) (UniProt P45985); experiment: Inhibition of MAP2K4 in human HeLa cells lysate at 2 uM pre incubated for 15 mins followed by ATP acyl phosphate probe addition and measured after 10 mins by LC-MS/MS analysis relative to control; details: time 25.0 min
T1 sequence (whole entry): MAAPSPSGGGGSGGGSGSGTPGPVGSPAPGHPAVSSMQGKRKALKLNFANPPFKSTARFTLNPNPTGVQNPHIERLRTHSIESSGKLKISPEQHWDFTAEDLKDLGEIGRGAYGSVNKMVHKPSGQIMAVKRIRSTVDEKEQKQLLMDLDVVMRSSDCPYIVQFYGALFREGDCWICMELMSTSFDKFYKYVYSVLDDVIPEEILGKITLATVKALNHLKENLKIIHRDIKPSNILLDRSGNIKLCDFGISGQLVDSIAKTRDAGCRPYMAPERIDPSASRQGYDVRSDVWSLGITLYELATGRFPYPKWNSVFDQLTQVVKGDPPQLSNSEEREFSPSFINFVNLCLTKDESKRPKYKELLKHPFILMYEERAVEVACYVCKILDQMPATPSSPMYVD

[2] = target: Serine/threonine-protein kinase Nek8 (Homo sapiens, UniProt Q86SG6); experiment: Inhibition of NEK8 in human HeLa cells lysate pre incubated for 15 mins followed by ADP acyl phosphate probe addition and measured after 10 mins by LC-MS/MS analysis
Serine/threonine-protein kinase Nek8, sequence (Q86SG6 whole entry): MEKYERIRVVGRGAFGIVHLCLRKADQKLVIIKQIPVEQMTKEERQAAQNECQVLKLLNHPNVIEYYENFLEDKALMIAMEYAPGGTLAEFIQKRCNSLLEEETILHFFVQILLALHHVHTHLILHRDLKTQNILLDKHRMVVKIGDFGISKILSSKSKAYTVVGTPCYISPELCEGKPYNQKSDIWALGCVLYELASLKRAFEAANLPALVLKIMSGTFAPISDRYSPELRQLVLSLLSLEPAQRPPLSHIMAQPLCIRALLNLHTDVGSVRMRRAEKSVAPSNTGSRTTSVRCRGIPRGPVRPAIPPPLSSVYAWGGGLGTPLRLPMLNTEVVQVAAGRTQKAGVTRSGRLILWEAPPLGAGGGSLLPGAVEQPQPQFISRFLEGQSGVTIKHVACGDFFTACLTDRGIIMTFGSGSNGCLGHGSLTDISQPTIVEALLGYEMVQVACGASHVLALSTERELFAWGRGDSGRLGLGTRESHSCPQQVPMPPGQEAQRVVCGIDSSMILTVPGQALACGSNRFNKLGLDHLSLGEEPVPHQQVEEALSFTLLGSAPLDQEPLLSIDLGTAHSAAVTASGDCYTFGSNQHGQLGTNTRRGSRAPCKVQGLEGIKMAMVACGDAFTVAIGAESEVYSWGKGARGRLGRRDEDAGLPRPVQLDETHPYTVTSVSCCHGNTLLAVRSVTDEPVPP

[3] = target: Cyclin-dependent kinase 16 (Homo sapiens, UniProt Q00536); experiment: Inhibition of PCTAIRE1 in human HeLa cells lysate at 50 uM pre incubated for 15 mins followed by ADP acyl phosphate probe addition and measured after 10 mins by LC-MS/MS analysis relative to control; details: time 25.0 min
Cyclin-dependent kinase 16, sequence (Q00536 whole entry): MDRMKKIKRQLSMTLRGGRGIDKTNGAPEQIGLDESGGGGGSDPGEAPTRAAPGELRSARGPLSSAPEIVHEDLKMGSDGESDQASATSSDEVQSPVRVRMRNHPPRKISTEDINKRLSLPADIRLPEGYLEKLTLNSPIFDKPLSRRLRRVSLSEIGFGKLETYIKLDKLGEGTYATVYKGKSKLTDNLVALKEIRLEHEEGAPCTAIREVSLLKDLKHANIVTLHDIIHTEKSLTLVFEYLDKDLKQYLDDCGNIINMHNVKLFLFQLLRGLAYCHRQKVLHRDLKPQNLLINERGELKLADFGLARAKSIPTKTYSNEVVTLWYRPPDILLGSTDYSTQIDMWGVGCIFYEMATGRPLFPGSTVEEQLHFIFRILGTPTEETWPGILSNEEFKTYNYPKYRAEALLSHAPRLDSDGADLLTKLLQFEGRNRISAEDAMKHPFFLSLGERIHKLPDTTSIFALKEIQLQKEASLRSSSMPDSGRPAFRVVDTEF

[4] = target: T2, STE20-related kinase adapter protein beta (Homo sapiens) (UniProt Q9C0K7); experiment: Inhibition of ALS2CR2 in human HeLa cells lysate at 2 uM pre incubated for 15 mins followed by ADP acyl phosphate probe addition and measured after 10 mins by LC-MS/MS analysis relative to control; details: time 25.0 min
T2 sequence (whole entry): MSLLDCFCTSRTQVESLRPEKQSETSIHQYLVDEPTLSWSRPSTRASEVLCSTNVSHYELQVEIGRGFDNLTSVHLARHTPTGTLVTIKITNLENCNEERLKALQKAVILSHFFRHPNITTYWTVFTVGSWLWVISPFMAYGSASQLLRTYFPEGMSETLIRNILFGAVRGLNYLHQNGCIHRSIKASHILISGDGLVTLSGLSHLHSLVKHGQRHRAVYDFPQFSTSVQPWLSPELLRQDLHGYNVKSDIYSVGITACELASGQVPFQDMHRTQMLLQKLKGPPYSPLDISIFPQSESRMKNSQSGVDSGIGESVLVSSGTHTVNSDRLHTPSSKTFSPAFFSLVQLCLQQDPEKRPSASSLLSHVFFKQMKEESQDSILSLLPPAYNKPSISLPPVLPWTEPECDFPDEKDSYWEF
How it was run: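 HeLa cell lysates (5 mg/mL total protein) were preincubated with inhibitor at 0, 0.8, 2, 10 or 50 μM for 15 min. ATP or ADP acylphosphate probe was then added (5 μM final) for 10 min, and reactions were stopped with urea. Up to four fragment ions per kinase probe-peptide were quantified by targeted MS. % inhibition was taken relative to untreated lysate. Run in duplicate.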

[5] = target: Insulin receptor (Homo sapiens, UniProt P06213); experiment: Inhibition of INSR in human HeLa cells lysate pre incubated for 15 mins followed by ADP acyl phosphate probe addition and measured after 10 mins by LC-MS/MS analysis
Insulin receptor, sequence (P06213 28-758 limits assumed): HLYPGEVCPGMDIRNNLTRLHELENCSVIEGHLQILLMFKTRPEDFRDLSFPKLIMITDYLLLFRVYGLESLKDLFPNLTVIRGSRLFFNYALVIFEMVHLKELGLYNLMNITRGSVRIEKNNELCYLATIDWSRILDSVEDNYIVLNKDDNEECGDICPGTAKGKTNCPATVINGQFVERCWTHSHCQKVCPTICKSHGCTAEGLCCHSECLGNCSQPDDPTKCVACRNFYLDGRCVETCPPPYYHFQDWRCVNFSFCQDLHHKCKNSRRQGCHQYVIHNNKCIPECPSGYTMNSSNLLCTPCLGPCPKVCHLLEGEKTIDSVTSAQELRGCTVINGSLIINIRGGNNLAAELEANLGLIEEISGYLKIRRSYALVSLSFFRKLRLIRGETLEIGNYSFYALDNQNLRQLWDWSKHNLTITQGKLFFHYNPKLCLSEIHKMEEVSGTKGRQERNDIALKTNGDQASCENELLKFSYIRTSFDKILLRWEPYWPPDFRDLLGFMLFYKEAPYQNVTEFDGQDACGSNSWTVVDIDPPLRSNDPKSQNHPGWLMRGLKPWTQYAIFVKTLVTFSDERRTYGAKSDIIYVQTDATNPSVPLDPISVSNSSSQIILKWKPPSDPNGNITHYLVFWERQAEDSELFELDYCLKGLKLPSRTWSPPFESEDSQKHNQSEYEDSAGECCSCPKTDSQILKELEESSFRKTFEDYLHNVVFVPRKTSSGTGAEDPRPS
Insulin receptor, sequence (P06213 763-1382 limits assumed): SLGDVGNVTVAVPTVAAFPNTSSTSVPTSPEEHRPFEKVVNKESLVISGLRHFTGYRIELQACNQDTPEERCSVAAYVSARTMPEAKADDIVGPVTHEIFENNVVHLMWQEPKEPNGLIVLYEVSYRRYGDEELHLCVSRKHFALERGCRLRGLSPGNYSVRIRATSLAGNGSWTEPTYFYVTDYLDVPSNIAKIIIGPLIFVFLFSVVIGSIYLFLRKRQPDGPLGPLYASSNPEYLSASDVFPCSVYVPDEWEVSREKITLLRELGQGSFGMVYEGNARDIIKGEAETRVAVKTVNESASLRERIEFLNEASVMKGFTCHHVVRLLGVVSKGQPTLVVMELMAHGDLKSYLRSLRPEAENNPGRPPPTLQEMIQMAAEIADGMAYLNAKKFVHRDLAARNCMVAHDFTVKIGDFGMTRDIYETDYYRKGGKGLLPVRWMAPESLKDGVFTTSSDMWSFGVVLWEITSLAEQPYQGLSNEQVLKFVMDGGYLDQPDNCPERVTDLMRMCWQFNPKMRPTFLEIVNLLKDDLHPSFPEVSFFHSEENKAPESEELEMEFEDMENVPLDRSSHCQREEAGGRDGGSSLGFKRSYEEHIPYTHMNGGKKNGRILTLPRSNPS

[6] = target: T3, Interleukin-1 receptor-associated kinase 4 (Homo sapiens) (UniProt Q9NWZ3); experiment: Inhibition of IRAK4 in human HeLa cells lysate at 2 uM pre incubated for 15 mins followed by ATP acyl phosphate probe addition and measured after 10 mins by LC-MS/MS analysis relative to control; details: time 25.0 min
T3 sequence (whole entry): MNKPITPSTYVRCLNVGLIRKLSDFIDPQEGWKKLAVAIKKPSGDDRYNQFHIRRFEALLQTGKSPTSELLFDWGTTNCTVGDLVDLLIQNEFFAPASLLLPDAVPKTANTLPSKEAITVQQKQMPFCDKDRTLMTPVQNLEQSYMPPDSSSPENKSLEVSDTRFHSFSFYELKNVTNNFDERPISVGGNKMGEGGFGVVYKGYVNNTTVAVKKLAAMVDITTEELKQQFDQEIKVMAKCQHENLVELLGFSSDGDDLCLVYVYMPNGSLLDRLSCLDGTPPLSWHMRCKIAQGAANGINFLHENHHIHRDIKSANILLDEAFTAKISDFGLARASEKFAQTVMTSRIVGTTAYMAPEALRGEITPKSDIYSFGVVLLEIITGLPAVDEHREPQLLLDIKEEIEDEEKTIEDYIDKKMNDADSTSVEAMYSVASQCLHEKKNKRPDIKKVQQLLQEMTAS

[7] = target: Cyclin-dependent kinase 12 (Homo sapiens, UniProt Q9NYV4); experiment: Inhibition of CRK7 in human HeLa cells lysate at 2 uM pre incubated for 15 mins followed by ADP acyl phosphate probe addition and measured after 10 mins by LC-MS/MS analysis relative to control; details: time 25.0 min
Cyclin-dependent kinase 12, sequence (Q9NYV4 whole entry, looked up): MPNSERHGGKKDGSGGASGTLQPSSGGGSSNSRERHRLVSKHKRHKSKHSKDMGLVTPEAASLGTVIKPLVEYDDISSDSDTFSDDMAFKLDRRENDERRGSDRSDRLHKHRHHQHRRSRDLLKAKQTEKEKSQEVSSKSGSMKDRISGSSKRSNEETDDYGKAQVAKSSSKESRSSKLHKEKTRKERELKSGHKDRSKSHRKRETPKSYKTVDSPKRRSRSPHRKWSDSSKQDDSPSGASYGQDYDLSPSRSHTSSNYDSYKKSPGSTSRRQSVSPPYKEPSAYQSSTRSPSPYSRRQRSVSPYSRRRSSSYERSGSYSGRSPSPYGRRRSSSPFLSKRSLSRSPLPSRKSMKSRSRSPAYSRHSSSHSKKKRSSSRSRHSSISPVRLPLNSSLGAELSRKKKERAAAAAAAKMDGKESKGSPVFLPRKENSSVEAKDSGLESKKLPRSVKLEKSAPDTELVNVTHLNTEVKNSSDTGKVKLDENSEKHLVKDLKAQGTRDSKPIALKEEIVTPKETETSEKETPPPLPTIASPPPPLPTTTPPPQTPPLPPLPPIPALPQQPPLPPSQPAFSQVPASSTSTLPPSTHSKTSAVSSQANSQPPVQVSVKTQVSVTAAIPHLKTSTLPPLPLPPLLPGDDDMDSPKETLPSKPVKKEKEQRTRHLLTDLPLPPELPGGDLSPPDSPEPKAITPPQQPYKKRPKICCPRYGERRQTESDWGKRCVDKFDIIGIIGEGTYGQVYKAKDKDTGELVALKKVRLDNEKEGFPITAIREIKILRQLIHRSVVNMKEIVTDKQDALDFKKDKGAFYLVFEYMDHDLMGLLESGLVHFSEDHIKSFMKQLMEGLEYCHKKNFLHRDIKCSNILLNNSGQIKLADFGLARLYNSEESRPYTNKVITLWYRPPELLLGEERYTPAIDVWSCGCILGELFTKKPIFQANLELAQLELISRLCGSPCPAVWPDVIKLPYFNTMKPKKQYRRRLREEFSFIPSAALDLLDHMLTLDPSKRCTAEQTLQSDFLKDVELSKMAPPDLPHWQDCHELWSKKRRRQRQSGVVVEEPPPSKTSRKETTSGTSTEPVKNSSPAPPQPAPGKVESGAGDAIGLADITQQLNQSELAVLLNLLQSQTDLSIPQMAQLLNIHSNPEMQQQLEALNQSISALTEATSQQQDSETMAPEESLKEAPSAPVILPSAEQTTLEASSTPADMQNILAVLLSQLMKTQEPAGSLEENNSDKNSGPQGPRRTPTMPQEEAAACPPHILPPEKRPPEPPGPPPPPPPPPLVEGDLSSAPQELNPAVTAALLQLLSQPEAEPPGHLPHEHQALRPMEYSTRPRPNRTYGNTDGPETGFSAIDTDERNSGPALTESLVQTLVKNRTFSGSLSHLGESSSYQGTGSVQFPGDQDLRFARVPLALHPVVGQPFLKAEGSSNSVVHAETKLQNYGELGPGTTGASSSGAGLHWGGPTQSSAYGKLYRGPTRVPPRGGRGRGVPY

[8] = target: SRSF protein kinase 1 (Homo sapiens, UniProt Q96SB4); experiment: Inhibition of SRPK1 in human HeLa cells lysate at 10 uM pre incubated for 15 mins followed by ATP acyl phosphate probe addition and measured after 10 mins by LC-MS/MS analysis relative to control; details: time 25.0 min
SRSF protein kinase 1, sequence (Q96SB4 whole entry): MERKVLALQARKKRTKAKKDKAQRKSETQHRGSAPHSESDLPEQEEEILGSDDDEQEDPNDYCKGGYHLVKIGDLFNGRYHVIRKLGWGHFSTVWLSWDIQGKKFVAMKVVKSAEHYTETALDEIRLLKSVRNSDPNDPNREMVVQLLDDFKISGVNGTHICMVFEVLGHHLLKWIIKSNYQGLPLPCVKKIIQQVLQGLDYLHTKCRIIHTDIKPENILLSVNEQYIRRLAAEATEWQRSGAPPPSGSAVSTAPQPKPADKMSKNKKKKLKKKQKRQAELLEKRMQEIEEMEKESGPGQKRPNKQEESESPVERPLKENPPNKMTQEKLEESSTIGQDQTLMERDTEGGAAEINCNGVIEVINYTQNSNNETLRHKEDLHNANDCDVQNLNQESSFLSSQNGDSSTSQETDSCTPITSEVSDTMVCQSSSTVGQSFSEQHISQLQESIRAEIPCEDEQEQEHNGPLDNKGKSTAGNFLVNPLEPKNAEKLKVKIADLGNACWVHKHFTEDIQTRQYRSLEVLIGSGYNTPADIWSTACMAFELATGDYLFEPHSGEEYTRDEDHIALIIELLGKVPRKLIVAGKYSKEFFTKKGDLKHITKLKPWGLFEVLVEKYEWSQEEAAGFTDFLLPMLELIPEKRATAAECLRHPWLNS

[9] = target: T4, Dual specificity mitogen-activated protein kinase kinase 7 (Homo sapiens) (UniProt O14733); experiment: Inhibition of MAP2K7 in human HeLa cells lysate at 2 uM pre incubated for 15 mins followed by ADP acyl phosphate probe addition and measured after 10 mins by LC-MS/MS analysis relative to control; details: time 25.0 min
T4 sequence (whole entry): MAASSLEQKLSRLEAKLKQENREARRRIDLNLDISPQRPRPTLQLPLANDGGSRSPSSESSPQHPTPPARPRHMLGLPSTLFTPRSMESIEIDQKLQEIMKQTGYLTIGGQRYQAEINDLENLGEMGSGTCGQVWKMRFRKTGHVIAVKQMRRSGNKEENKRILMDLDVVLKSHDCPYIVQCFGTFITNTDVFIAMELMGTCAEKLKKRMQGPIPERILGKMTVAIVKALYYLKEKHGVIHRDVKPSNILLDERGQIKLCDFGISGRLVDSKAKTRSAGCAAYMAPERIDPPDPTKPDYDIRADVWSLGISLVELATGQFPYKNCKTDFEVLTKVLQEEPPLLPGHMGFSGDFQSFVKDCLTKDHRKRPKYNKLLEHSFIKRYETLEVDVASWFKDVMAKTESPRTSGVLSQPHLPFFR

[10] = target: Serine/threonine-protein kinase mTOR (Homo sapiens, UniProt P42345); experiment: Inhibition of FRAP in human HeLa cells lysate at 2 uM pre incubated for 15 mins followed by ATP acyl phosphate probe addition and measured after 10 mins by LC-MS/MS analysis relative to control; details: time 25.0 min

## CCOc1cc(N2CCC(O)CC2)ccc1Nc1ncc2c(n1)N(C)c1ccccc1C(=O)N2C
[1]
  inhibition: 4.8%
[2]
  IC50: > 50 µM
[3]
  inhibition: 11.3%
[4]
  inhibition: 17%
[5]
  IC50: > 50 µM
[6]
  inhibition: 6.7%
[7]
  inhibition: 5.4%
[8]
  inhibition: 1.3%
[9]
  inhibition: 17.9%
[10]
  inhibition: 4.6%
